Test results reported in ChEMBL document CHEMBL1159312, “Novel bioactive clerodane diterpenoids from the leaves and twigs of Casearia sylvestris” (J Nat Prod, 2002).
In brackets after ≈: the same amount, converted by molar mass.

How the values were obtained:
KB = experiment: Cytotoxicity against human KB cells after 72 hrs by MTS method; type: functional, cell-based
Aspergillus niger = experiment: Antifungal activity against Aspergillus niger; type: functional
How it was run: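 Disk diffusion assay measuring growth inhibition of Aspergillus niger, run by an earlier published method. The zone of inhibition is reported as an area rather than a diameter.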

LX-1 = experiment: Cytotoxicity against human LX1 cells after 72 hrs by MTS method; type: functional, cell-based; conditions: LX-1, 72 h
How it was run: (§1)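 Cells grown in McCoy's 5A with 10% heat-inactivated fetal bovine serum and seeded 24 h before dosing. Serially diluted compound was added, then incubated 72 h at 37 °C. MTS with phenazine methosulfate was added for 3 h more, and absorbance at 492 nm gave survival relative to untreated controls. IC50 was taken from six-point curves (5-fold dilutions), each point in duplicate.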

HCT-116 = experiment: Cytotoxicity against human HCT116 cells after 72 hrs by MTS method; type: functional, cell-based; conditions: HCT-116, 72 h; how it was run: as §1
A2780 = experiment: Cytotoxicity against human A2780 cells after 72 hrs by MTS method; type: functional, cell-based; conditions: A2780, 72 h; how it was run: as §1

Question: For C=C/C(C)=C/C[C@]1(C)[C@H](C)C[C@H](O)[C@]23C(=C[C@@H](OC(=O)CCCCC)C[C@@H]12)[C@@H](OC(C)=O)O[C@H]3OC(C)=O [CASEARVESTRIN C], which EC50 (KB) is on record?
Answer: The EC50 was 0.34 µg/mL (≈ 0.638 µM).

Question: What about the “inhibition zone (IZ)” value (Aspergillus niger) of the same molecule?
Answer: Its value is 177 mm2.

Question: What about the IC50 (LX-1) of the same molecule?
Answer: The IC50 was 290 nM.

Question: And the IC50 (HCT-116)?
Answer: Its IC50 is 260 nM.

Question: And the IC50 (A2780)?
Answer: The IC50 was 420 nM.

Question: For CC[C@@]1(O)C(=O)OCc2c1cc1n(c2=O)Cc2cc3ccccc3nc2-1 [CAMPTOTHECIN], which IC50 (LX-1) is on record?
Answer: Its IC50 is 120 nM.

Question: And the IC50 (HCT-116)?
Answer: The IC50 was 9 nM.

Question: What about the IC50 (A2780) of the same molecule?
Answer: Its IC50 is 4 nM.

Question: For C=C/C(C)=C/C[C@]1(C)[C@H](C)C[C@H](O)[C@]23C(=C[C@@H](OC(=O)C(C)C)C[C@@H]12)[C@@H](OC(C)=O)O[C@H]3OC(C)=O [CASEARVESTRIN A], which EC50 (KB) is on record?
Answer: Its EC50 is 1.4 µg/mL (≈ 2.77 µM).

Question: What about the “inhibition zone (IZ)” value (Aspergillus niger) of the same molecule?
Answer: Its value is 348 mm2.

Question: And the IC50 (LX-1)?
Answer: The IC50 was 540 nM.

Question: What about the IC50 (HCT-116) of the same molecule?
Answer: Its IC50 is 710 nM.

Question: What about the IC50 (A2780) of the same molecule?
Answer: Its IC50 is 820 nM.

Question: Which results are given for C=C/C(C)=C/C[C@]1(C)[C@H](C)C[C@H](O)[C@]23C(=C[C@@H](OC(=O)C(C)CC)C[C@@H]12)[C@@H](OC(C)=O)O[C@H]3OC(C)=O (some centres undefined) [CASEARVESTRIN B]?
Answer: EC50 (KB): 1.4 µg/mL (≈ 2.7 µM); inhibition zone (IZ) (Aspergillus niger): 296 mm2; IC50 (LX-1): 200 nM; IC50 (HCT-116): 250 nM; IC50 (A2780): 320 nM

Question: For C[C@@H]1[C@H](O)[C@@H](C)/C=C/C=C/C=C/C=C/C=C/C=C/C=C/[C@H](O[C@@H]2O[C@H](C)[C@@H](O)[C@H](N)[C@@H]2O)C[C@@H]2O[C@](O)(C[C@@H](O)C[C@@H](O)[C@H](O)CC[C@@H](O)C[C@@H](O)CC(=O)O[C@H]1C)C[C@H](O)[C@H]2C(=O)O [AMPHOTERICIN B], which “inhibition zone (IZ)” value (Aspergillus niger) is on record?
Answer: Its value is 254 mm2.
